High-throughput results deposited in PubChem BioAssay by several laboratories.
NR3A LBD binder – modulators (binders) of human NR3A ligand-binding domain; NR3A LBD differential scanning fluorimetry, Tm shift; 0% = protein alone, 100% = glycine-bound protein; Tm shift relative to glycine control, % at 25 µM; 340,000 tested, 2.5% active;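 active = melting temperature shift of at least 10% of the positive control shift, at one fixed dose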
aDG glyco act – alpha-DG glycosylation activation; 360,000 tested, 0.22% active; AID 624168; activation, % at 10 µM; Pro5-aDG cells, alpha-DG glycosylation AlphaScreen (IIH6); 0% Pro5, 100% B10-LARGE cell signal;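 active = activation of at least 8% versus controls, or a plate z-score of at least 8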;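 note: Pro5 are CHO cells carrying HIG-tagged alpha-DG that lacks glycosylation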
MPTP block – inhibitors of mitochondrial permeability transition pore; 360,000 tested, 1.4% active; inhibition, % at 10 µM; isolated mouse mitochondria, Ca2+ swelling absorbance, 30 min; AID 602449;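 active = inhibition of 50% or more, scaled per plate between neutral and stimulator controls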;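 note: 0% = DMSO wells given calcium and 100% = 1 mM EGTA wells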
CHOP inh – CHOP inhibition in unfolded protein response. inhibition, % at 10 µM. 220,000 tested, 3.8% active. AID 2732. CHO-K1 CHOP-promoter luciferase, tunicamycin-induced, 15-18 h;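 active = compounds that reduced the stress-induced luciferase reporter signal by more than about 70% of percent inhibition, limit read from the data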;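 note: 0% = tunicamycin plus vehicle and 100% = wells without tunicamycin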
CHOP UPR activ – activators of apoptotic arm of unfolded protein response (CHOP); CHO-CHOP luciferase reporter, UPR activation, luminescence; percent of tunicamycin response over DMSO baseline; activation, % at 10 µM; 330,000 tested, 0.34% active; AID 449763;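 active = at 10 µM dose, activation of 40% or more, normalized to positive control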;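 note: 100% = tunicamycin at 10 µg/mL and 0% = DMSO alone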
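Assay system: CHO cells with stable CHOP pathway luciferase reporter; Buffer or medium: F12 plus 10% serum; Times: 16-18 h cell attachment, then 6 h compound exposure, 37 °C; Signal: luciferase luminescence; Read-out basis: percent activation relative to tunicamycin control; Control set: tunicamycin high control, DMSO low control.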
XBP1 UPR activ – adaptive UPR (XBP1) activation. AID 463104. 330,000 tested, 0.33% active. CHO-XBP1 luciferase reporter, IRE1-XBP1 UPR activation, luminescence; percent of tunicamycin response, DMSO as zero. activation, % at 20 µM;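 active = versus positive control, 20 µM dose yields 30% or more activation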;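 note: 100% = tunicamycin at 10 µg/mL and 0% = DMSO only wells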
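Test system: CHO-XBP1 luciferase reporter cells | Buffer or medium: Serum-containing F12 medium, 10% FBS | Schedule: 6 h compound exposure at 37 °C, 5% CO2 | Detection: Steady-Glo luciferase glow luminescence, 10 min after reagent addition | Read-out basis: Activation, % of tunicamycin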
* hit, by the source's call. Sampled rows, rich in hits. Any-hit rate of the full collection: about 5.6%.

For Cc1cc(C)c(S(=O)(=O)NC2CCN(Cc3ccccc3)CC2)c(C)c1 the results were NR3A LBD binder -1, aDG glyco act 0, MPTP block 2, CHOP inh 31, CHOP UPR activ -2 and XBP1 UPR activ -1.
`COC(=O)c1cc(NC(=O)c2ccc(-c3ccccc3)cc2)ccc1Cl` gave NR3A LBD binder 5, aDG glyco act 0, MPTP block 31, CHOP inh 37, CHOP UPR activ 1 and XBP1 UPR activ 0.
For CNC(=O)Cc1csc2ccc(C)cc12 the results were NR3A LBD binder 14*, aDG glyco act 0, MPTP block 2, CHOP inh -3, CHOP UPR activ -1 and XBP1 UPR activ 0.
Screening Cc1c2c(nc3ccccc13)CCC(C(C)(C)C)C2 (centres undefined) returned NR3A LBD binder 0, aDG glyco act 0, MPTP block 5, CHOP inh 72*, CHOP UPR activ 4 and XBP1 UPR activ 5.
For CC(C)[C@@H](N)C(=O)N/N=C/c1ccc2ncccc2c1 the results were NR3A LBD binder 1, aDG glyco act 0, MPTP block 2, CHOP inh 10, CHOP UPR activ 0 and XBP1 UPR activ -3.
`COC(=O)C1CCN(C2CN(Cc3ccc(C)cc3)S(=O)(=O)C2)CC1` (centres undefined) gave aDG glyco act 0 and MPTP block 1.
COc1ccc(C(=O)/C=C/c2ccc(O)cc2)c(O)c1CC=C(C)C was read as NR3A LBD binder 15*, aDG glyco act 0, MPTP block 2, CHOP inh 79*, CHOP UPR activ 1 and XBP1 UPR activ -3.
For COc1cccc(OCCn2cc(C(=O)c3ccco3)c3ccccc32)c1 the results were NR3A LBD binder -28, aDG glyco act 1, MPTP block 2, CHOP inh -12, CHOP UPR activ 3 and XBP1 UPR activ 6.
Screening O=C(N/N=C/c1ccc(O)cc1)Nc1cccc2nsnc12 returned NR3A LBD binder 17*, aDG glyco act 0, MPTP block 3, CHOP inh 55, CHOP UPR activ 2 and XBP1 UPR activ 16.
`O=C(CSc1nnc(Nc2ccccc2)s1)Nc1ccc(S(=O)(=O)N2CCOCC2)cc1` gave NR3A LBD binder 18*, aDG glyco act 0, MPTP block -5, CHOP inh 23, CHOP UPR activ 0 and XBP1 UPR activ -3.
For CC1=C(C(=O)N(C)C)CC(CC(=O)NCc2cccc3ccccc23)C(=O)N1Cc1ccccc1 (centres undefined) the results were aDG glyco act 0 and MPTP block -2.
For O=C(Nc1ccc2ncccc2c1)Nc1ccc2ncccc2c1 the results were NR3A LBD binder 33*, aDG glyco act 0, MPTP block 1, CHOP inh 12, CHOP UPR activ 4 and XBP1 UPR activ 0.
For COc1cccc(/C=C2\CCc3ccccc3C2=O)c1 the results were NR3A LBD binder 22*, aDG glyco act 0, MPTP block 0, CHOP inh -14, CHOP UPR activ 0 and XBP1 UPR activ -6.
Screening CC[C@@H](C(=O)[C@@H](C)[C@@H](O)[C@H](C)[C@@H]1O[C@@H]([C@@H](CC)C(=O)O)CC[C@@H]1C)[C@H]1O[C@]2(C=C[C@@H](O)[C@]3(CC[C@@](C)([C@H]4CC[C@](O)(CC)[C@H](C)O4)O3)O2)[C@H](C)C[C@@H]1C returned NR3A LBD binder -1, aDG glyco act 0 and MPTP block 4.
For CCOC(=O)C1=C(COC(=O)C2CC(=O)N(c3ccc(C)cc3)C2)NC(=O)NC1C (centres undefined) the results were NR3A LBD binder 0, aDG glyco act 0, MPTP block -3, CHOP UPR activ 1 and XBP1 UPR activ -1.
For FC(F)C(F)(F)Oc1cccc(-c2n[nH]c(=S)n2Cc2ccccc2)c1 the results were NR3A LBD binder 21*, aDG glyco act 0, MPTP block -1, CHOP UPR activ -1 and XBP1 UPR activ -2.
For Cc1cc(CSc2ccccc2)ccc1NC(=O)c1ccc(Br)cc1 the results were NR3A LBD binder -5, aDG glyco act 0, MPTP block 9, CHOP inh 96*, CHOP UPR activ 1 and XBP1 UPR activ 4.
For CCCCCc1c(C)nc(N2CCc3ccccc3C2)[nH]c1=O the results were NR3A LBD binder 1, aDG glyco act 0, MPTP block 1 and CHOP inh 44.
For Cc1ccc(C(=O)NC(=S)Nc2c(C)ccc3nsnc23)cc1 the results were NR3A LBD binder 11*, aDG glyco act 0, MPTP block -2, CHOP inh 13, CHOP UPR activ -1 and XBP1 UPR activ -2.
Cc1cc(NC(=O)COC(=O)c2ccc(OC(F)(F)F)cc2)no1 was read as NR3A LBD binder 2, aDG glyco act 0, MPTP block 0, CHOP UPR activ 2 and XBP1 UPR activ -1.
`COc1ccc(NC(C)=O)c([N+](=O)[O-])c1[N+](=O)[O-]` gave NR3A LBD binder 14*, aDG glyco act 1 and MPTP block -2.
Screening C=CCSc1ccccc1C(=O)Nc1ncn[nH]1 returned NR3A LBD binder -1, aDG glyco act 0, MPTP block -1, CHOP UPR activ 2 and XBP1 UPR activ -6.
`CCc1ccc2[nH]c(=O)c(CN(Cc3nnnn3C3CCCC3)C3CCCCC3)cc2c1` gave NR3A LBD binder -1, aDG glyco act 0, MPTP block -1, CHOP inh 78*, CHOP UPR activ 0 and XBP1 UPR activ 2.
Screening CC(=O)c1ccc(Sc2nnnn2-c2ccccc2)c([N+](=O)[O-])c1 returned NR3A LBD binder 0, aDG glyco act 0, MPTP block -3, CHOP inh -17, CHOP UPR activ 1 and XBP1 UPR activ -2.
COc1ccc(/C=N\NC(=O)c2cccc(F)c2)cc1COc1ccccc1 was read as NR3A LBD binder 16*, aDG glyco act 0, MPTP block 10, CHOP UPR activ 4 and XBP1 UPR activ 23.
CCCOc1ccc(C(=O)Nc2ccc3c(c2)OCCO3)cc1 was read as NR3A LBD binder -15, aDG glyco act 0, MPTP block 1, CHOP UPR activ 0 and XBP1 UPR activ -7.
